ChEMBL document CHEMBL1671676, “In vitro activity of nemonoxacin, a novel nonfluorinated quinolone, against 2,440 clinical isolates” (2009)
≈ marks a conversion by molar mass, not a printed value.

Legend:
Type in all cases: functional
Streptococcus pneumoniae [1] = test: Antibacterial activity against Streptococcus pneumoniae assessed as percent cumulative susceptible isolates at minimum inhibitory concentration of 2 ug/ml by CLSI broth microdilution method; design: scale not given: the % may be the effect or the level left
[2] = test system: Staphylococcus epidermidis; test: Antibacterial activity against methicillin-susceptible Staphylococcus epidermidis assessed as percent cumulative susceptible isolates at minimum inhibitory concentration of 32 ug/ml by CLSI broth microdilution method; design: scale not given: the % may be the effect or the level left
Outline: (§1)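 Clinical isolates tested by CLSI broth microdilution using 96-well panels of doubling drug dilutions in cation-adjusted Mueller-Hinton broth with 5% lysed horse blood. MIC was read from these panels. Panel quality control used CLSI ATCC strains, including S. pneumoniae 49619, S. aureus 29213, E. faecalis 29212 and E. coli 25922. Cumulative percentages of isolates were tabulated at each MIC.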

Acinetobacter baumannii [3] = test: Antibacterial activity against Acinetobacter baumannii assessed as percent cumulative susceptible isolates at minimum inhibitory concentration of 0.06 ug/ml by CLSI broth microdilution method; design: scale not given: the % may be the effect or the level left
Streptococcus pneumoniae [4] = test: Antibacterial activity against Streptococcus pneumoniae assessed as percent cumulative susceptible isolates at minimum inhibitory concentration of 32 ug/ml by CLSI broth microdilution method; design: scale not given: the % may be the effect or the level left; outline: as §1
Pseudomonas aeruginosa [5] = test: Antibacterial activity against Pseudomonas aeruginosa assessed as percent cumulative susceptible isolates at minimum inhibitory concentration of 0.06 ug/ml by CLSI broth microdilution method; design: scale not given: the % may be the effect or the level left
[6] = test system: Staphylococcus epidermidis; test: Antibacterial activity against methicillin-susceptible Staphylococcus epidermidis assessed as percent cumulative susceptible isolates at minimum inhibitory concentration of 8 ug/ml by CLSI broth microdilution method; design: scale not given: the % may be the effect or the level left
Streptococcus pneumoniae [7] = test: Antibacterial activity against Streptococcus pneumoniae assessed as percent cumulative susceptible isolates at minimum inhibitory concentration of 8 ug/ml by CLSI broth microdilution method; design: scale not given: the % may be the effect or the level left
[8] = test system: Stenotrophomonas maltophilia; test: Antibacterial activity against Stenotrophomonas maltophilia assessed as percent cumulative susceptible isolates at minimum inhibitory concentration of 0.5 ug/ml by CLSI broth microdilution method; design: scale not given: the % may be the effect or the level left
Pseudomonas aeruginosa [9] = test: Antibacterial activity against Pseudomonas aeruginosa assessed as percent cumulative susceptible isolates at minimum inhibitory concentration of >=[…] by CLSI broth microdilution method; design: scale not given: the % may be the effect or the level left
Klebsiella pneumoniae = test: Antibacterial activity against Klebsiella pneumoniae assessed as percent cumulative susceptible isolates at minimum inhibitory concentration of 8 ug/ml by CLSI broth microdilution method; design: scale not given: the % may be the effect or the level left
Staphylococcus aureus [10] = test: Antibacterial activity against non-levofloxacin susceptible Staphylococcus aureus assessed as percent cumulative susceptible isolates at minimum inhibitory concentration of 64 ug/ml by CLSI broth microdilution method; design: scale not given: the % may be the effect or the level left
Enterococcus faecium [11] = test: Antibacterial activity against Enterococcus faecium assessed as percent cumulative susceptible isolates at minimum inhibitory concentration of […] by CLSI broth microdilution method; design: scale not given: the % may be the effect or the level left
Pseudomonas aeruginosa [12] = test: Antibacterial activity against Pseudomonas aeruginosa assessed as percent cumulative susceptible isolates at minimum inhibitory concentration of 64 ug/ml by CLSI broth microdilution method; design: scale not given: the % may be the effect or the level left
Staphylococcus aureus [13] = test: Antibacterial activity against non-levofloxacin susceptible Staphylococcus aureus assessed as percent cumulative susceptible isolates at minimum inhibitory concentration of 0.5 ug/ml by CLSI broth microdilution method; design: scale not given: the % may be the effect or the level left
Proteus mirabilis [14] = test: Antibacterial activity against Proteus mirabilis assessed as percent cumulative susceptible isolates at minimum inhibitory concentration of 0.5 ug/ml by CLSI broth microdilution method; design: scale not given: the % may be the effect or the level left
Staphylococcus aureus [15] = test: Antibacterial activity against Levofloxacin-susceptible Staphylococcus aureus assessed as percent cumulative susceptible isolates at minimum inhibitory concentration of 0.06 ug/ml by CLSI broth microdilution method; design: scale not given: the % may be the effect or the level left
Enterococcus faecalis [16] = test: Antibacterial activity against Enterococcus faecalis assessed as percent cumulative susceptible isolates at minimum inhibitory concentration of 128 ug/ml by CLSI broth microdilution method; design: scale not given: the % may be the effect or the level left
Escherichia coli [17] = test: Antibacterial activity against Escherichia coli assessed as percent cumulative susceptible isolates at minimum inhibitory concentration of 2 ug/ml by CLSI broth microdilution method; design: scale not given: the % may be the effect or the level left
Staphylococcus aureus [18] = test: Antibacterial activity against community-associated methicillin-resistant Staphylococcus aureus assessed as percent cumulative susceptible isolates at minimum inhibitory concentration of […] by CLSI broth microdilution method; design: scale not given: the % may be the effect or the level left
Escherichia coli [19] = test: Antibacterial activity against Escherichia coli assessed as percent cumulative susceptible isolates at minimum inhibitory concentration of 0.03 ug/ml by CLSI broth microdilution method; design: scale not given: the % may be the effect or the level left
Acinetobacter baumannii [20] = test: Antibacterial activity against Acinetobacter baumannii by CLSI M7-A7 broth microdilution method
Escherichia coli [21] = test: Antibacterial activity against Escherichia coli assessed as percent cumulative susceptible isolates at minimum inhibitory concentration of 64 ug/ml by CLSI broth microdilution method; design: scale not given: the % may be the effect or the level left
Streptococcus pneumoniae [22] = test: Antibacterial activity against Streptococcus pneumoniae assessed as percent cumulative susceptible isolates at minimum inhibitory concentration of 0.03 ug/ml by CLSI broth microdilution method; design: scale not given: the % may be the effect or the level left
Proteus mirabilis [23] = test: Antibacterial activity against Proteus mirabilis assessed as percent cumulative susceptible isolates at minimum inhibitory concentration of >=[…] by CLSI broth microdilution method; design: scale not given: the % may be the effect or the level left
Streptococcus pneumoniae [24] = test: Antibacterial activity against penicillin-resistant Streptococcus pneumoniae by CLSI M7-A7 broth microdilution method
Outline: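 Broth microdilution per CLSI guidelines on clinical isolates, using panels of doubling drug dilutions in cation-adjusted Mueller-Hinton broth with 5% lysed horse blood. MIC read per CLSI, and cumulative percentage of isolates inhibited at each concentration tabulated.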

Enterococcus faecium [25] = test: Antibacterial activity against Enterococcus faecium by CLSI M7-A7 broth microdilution method
Staphylococcus aureus [26] = test: Antibacterial activity against hospital-associated methicillin-resistant Staphylococcus aureus assessed as percent cumulative susceptible isolates at minimum inhibitory concentration of 4 ug/ml by CLSI broth microdilution method; design: scale not given: the % may be the effect or the level left
Pseudomonas aeruginosa [27] = test: Antibacterial activity against Pseudomonas aeruginosa assessed as percent cumulative susceptible isolates at minimum inhibitory concentration of 128 ug/ml by CLSI broth microdilution method; design: scale not given: the % may be the effect or the level left
Enterococcus faecalis [28] = test: Antibacterial activity against Enterococcus faecalis assessed as percent cumulative susceptible isolates at minimum inhibitory concentration of 0.5 ug/ml by CLSI broth microdilution method; design: scale not given: the % may be the effect or the level left
Pseudomonas aeruginosa [29] = test: Antibacterial activity against Pseudomonas aeruginosa assessed as percent cumulative susceptible isolates at minimum inhibitory concentration of 8 ug/ml by CLSI broth microdilution method; design: scale not given: the % may be the effect or the level left
Staphylococcus aureus [30] = test: Antibacterial activity against methicillin-resistant Staphylococcus aureus assessed as percent cumulative susceptible isolates at minimum inhibitory concentration of 2 ug/ml by CLSI broth microdilution method; design: scale not given: the % may be the effect or the level left
Staphylococcus aureus [31] = test: Antibacterial activity against Levofloxacin-susceptible Staphylococcus aureus assessed as percent cumulative susceptible isolates at minimum inhibitory concentration of […] by CLSI broth microdilution method; design: scale not given: the % may be the effect or the level left
Staphylococcus aureus [32] = test: Antibacterial activity against methicillin-resistant Staphylococcus aureus assessed as percent cumulative susceptible isolates at minimum inhibitory concentration of […] by CLSI broth microdilution method; design: scale not given: the % may be the effect or the level left
Staphylococcus aureus [33] = test: Antibacterial activity against non-levofloxacin susceptible Staphylococcus aureus assessed as percent cumulative susceptible isolates at minimum inhibitory concentration of 4 ug/ml by CLSI broth microdilution method; design: scale not given: the % may be the effect or the level left
Staphylococcus aureus [34] = test: Antibacterial activity against community-associated methicillin-resistant Staphylococcus aureus assessed as percent cumulative susceptible isolates at minimum inhibitory concentration of 0.5 ug/ml by CLSI broth microdilution method; design: scale not given: the % may be the effect or the level left
Staphylococcus aureus [35] = test: Antibacterial activity against non-levofloxacin susceptible Staphylococcus aureus assessed as percent cumulative susceptible isolates at minimum inhibitory concentration of 32 ug/ml by CLSI broth microdilution method; design: scale not given: the % may be the effect or the level left

C[C@H]1COc2c(N3CCN(C)CC3)c(F)cc3c(=O)c(C(=O)O)cn1c23.C[C@H]1COc2c(N3CCN(C)CC3)c(F)cc3c(=O)c(C(=O)O)cn1c23.O [LEVOFLOXACIN] showed an Activity (Streptococcus pneumoniae [1]) of 99.4%, an Activity [2] of 100% and an Activity (Acinetobacter baumannii [3]) of 6.7%. The Activity (Streptococcus pneumoniae [4]) was 100%, the Activity (Pseudomonas aeruginosa [5]) was 2.2% and the Activity [6] was 76.7%. For the same compound, the Activity (Streptococcus pneumoniae [7]) was 99.5% and the Activity [8] was 7.7%.

With COc1c(N2C[C@@H](C)C[C@H](N)C2)ccc2c(=O)c(C(=O)O)cn(C3CC3)c12 [NEMONOXACIN] the Activity (Pseudomonas aeruginosa [9]) was 100%, the Activity (Klebsiella pneumoniae) was 95% and the Activity (Staphylococcus aureus [10]) was 100%. It also gave an Activity (Enterococcus faecium [11]) of 28.9%, an Activity (Pseudomonas aeruginosa [12]) of 95.6% and an Activity (Staphylococcus aureus [13]) of 19%. It also gave an Activity (Proteus mirabilis [14]) of 54.5%, an Activity (Staphylococcus aureus [15]) of 97.1% and an Activity (Enterococcus faecalis [16]) of 100%. It also gave an Activity (Escherichia coli [17]) of 75.5%, an Activity (Staphylococcus aureus [18]) of 16% and an Activity (Escherichia coli [19]) of 1.5%. It also gave an MIC90 (Acinetobacter baumannii [20]) of 1 µg/mL (≈ 2.69 µM), an Activity (Escherichia coli [21]) of 98.2% and an Activity (Streptococcus pneumoniae [22]) of 99.1%. For the same compound, the Activity (Proteus mirabilis [23]) was 100%, the MIC90 (Streptococcus pneumoniae [24]) was 0.03 µg/mL (≈ 0.0808 µM) and the MIC90 (Enterococcus faecium [25]) was 128 µg/mL (≈ 345 µM). The Activity (Staphylococcus aureus [26]) was 57.6%, the Activity (Pseudomonas aeruginosa [27]) was 97.8% and the Activity (Enterococcus faecalis [28]) was 70.4%. The Activity (Pseudomonas aeruginosa [29]) was 78.8%, the Activity (Staphylococcus aureus [30]) was 37.8% and the Activity (Staphylococcus aureus [31]) was 33.8%. For the same compound, the Activity (Staphylococcus aureus [32]) was 4.7%, the Activity (Staphylococcus aureus [33]) was 67.3% and the Activity (Staphylococcus aureus [34]) was 92%. It also gave an Activity (Staphylococcus aureus [35]) of 98%.
